Molecules are shown by their SMILES.

The values below come from ChEMBL document CHEMBL1938261, “Discovery of novel α7 nicotinic acetylcholine receptor ligands via pharmacophoric and docking studies of benzylidene anabaseine analogs” (Bioorg Med Chem Lett, 2012).

For experiment [1], the target named is T1, Neuronal acetylcholine receptor; alpha4/beta2 (Homo sapiens, UniProt P17787+P43681). Briefly: Displacement of [3H]epibatidine from human alpha4beta2 nAchR expressed in SH-EP1 cells at 5 uM. It is filed as cell-based. The procedure, abridged: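 Percent inhibition of control [3H]-epibatidine binding to human α4β2 expressed in SH-EP1 cells, with test compound at 5 μM. Reported ± standard error, with replicate number per value.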
T1 sequence (P17787 whole entry): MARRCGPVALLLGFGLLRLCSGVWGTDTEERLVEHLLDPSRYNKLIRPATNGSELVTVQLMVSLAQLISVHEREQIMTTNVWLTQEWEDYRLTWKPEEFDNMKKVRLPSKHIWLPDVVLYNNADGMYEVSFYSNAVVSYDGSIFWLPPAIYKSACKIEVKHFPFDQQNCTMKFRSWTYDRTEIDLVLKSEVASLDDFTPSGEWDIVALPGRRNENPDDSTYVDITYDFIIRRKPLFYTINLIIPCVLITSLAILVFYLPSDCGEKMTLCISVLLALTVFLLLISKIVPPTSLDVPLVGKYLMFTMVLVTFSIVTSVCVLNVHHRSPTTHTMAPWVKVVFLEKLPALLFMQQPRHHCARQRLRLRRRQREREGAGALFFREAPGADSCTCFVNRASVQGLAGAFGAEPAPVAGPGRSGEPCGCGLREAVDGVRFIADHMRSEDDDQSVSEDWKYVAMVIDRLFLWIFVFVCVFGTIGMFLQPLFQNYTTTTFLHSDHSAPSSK
T1 sequence (P43681 whole entry): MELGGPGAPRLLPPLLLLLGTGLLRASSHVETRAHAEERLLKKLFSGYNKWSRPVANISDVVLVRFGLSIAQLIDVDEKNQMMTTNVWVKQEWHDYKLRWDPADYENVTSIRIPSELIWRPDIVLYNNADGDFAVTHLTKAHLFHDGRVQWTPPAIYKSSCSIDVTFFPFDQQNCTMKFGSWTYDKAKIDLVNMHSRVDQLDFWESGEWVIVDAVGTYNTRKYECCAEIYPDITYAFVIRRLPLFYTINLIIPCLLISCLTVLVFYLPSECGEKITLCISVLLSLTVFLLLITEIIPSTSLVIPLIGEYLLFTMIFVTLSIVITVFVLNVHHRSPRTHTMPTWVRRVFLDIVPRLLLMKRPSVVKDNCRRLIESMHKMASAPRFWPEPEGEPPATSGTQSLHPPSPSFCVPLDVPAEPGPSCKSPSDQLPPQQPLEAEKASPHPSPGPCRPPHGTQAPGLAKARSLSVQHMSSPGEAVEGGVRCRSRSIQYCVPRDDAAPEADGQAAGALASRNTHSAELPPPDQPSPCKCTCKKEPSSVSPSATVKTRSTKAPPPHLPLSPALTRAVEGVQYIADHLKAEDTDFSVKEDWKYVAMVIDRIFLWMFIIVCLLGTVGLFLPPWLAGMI
A general note: Displacement assays read how much labelled ligand stays bound in the presence of the test substance.

Experiment [2] can be described thus: Displacement of [3H]methyllycaconitine from rat alpha7 nAchR in rat hippocampal membrane. It is filed as cell membranes, Hippocampus. In a few lines: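 α7 sites on rat hippocampal membranes, labelled with [3H]-methyllycaconitine. Inhibition of binding measured over a seven-point dose-response curve, with replicates averaged at each point. IC50 taken by least-squares non-linear regression against log concentration. Ki given ± standard error, with replicate number per value.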

Experiment [3] can be described thus: (§1) Partial agonist activity at rat alpha7 nAchR by patch clamp assay. It is filed as functional. In general terms: The patch-clamp technique gives a direct electrical read-out from membranes.
A further experiment is filed under the species Rattus norvegicus. Described as §1. It is filed as functional.
For experiment [4], the target named is Neuronal acetylcholine receptor; alpha3/beta4 (Homo sapiens) (UniProt P30926+P32297). Briefly: Displacement of [3H]epibatidine from human alpha3beta4 nAchR expressed in SH-SY5Y cells at 5 uM. It is filed as cell-based. In a few lines:
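Radioligand displacement using [3H]-epibatidine on SH-SY5Y cell membranes (ganglion-type nicotinic receptors). Compounds tested at 5 μM; percent inhibition of control radioligand binding reported, with the number of replicates given for each result.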

Experiment [5] deals with T1, Neuronal acetylcholine receptor; alpha4/beta2. Briefly: Displacement of [3H]epibatidine from human alpha4beta2 nAchR expressed in SH-EP1 cells. It is filed as cell-based. In a few lines:
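Human α4β2 heterologously expressed in SH-EP1 cells, labelled with [3H]-epibatidine. Inhibition of binding measured over a seven-point dose-response curve, with replicates averaged at each point. IC50 taken by least-squares non-linear regression against log concentration. Ki reported ± standard error, with replicate number per value.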

As usually defined, the inhibition is the change of the read-out against control, counted positive when it falls. High values mean strong suppression, low ones little suppression. The term Ki denotes a measure of affinity in units of concentration, obtained from inhibition or displacement. Take `COc1ccccc1C1=NCC2(CN3CCC2CC3)NC(=O)C1` (stereo not given): the inhibition in experiment [1] worked out at 7%. The same compound yielded a Ki in experiment [2] of 110 nM.
A word on the EC50: it is the midpoint of the concentration-response curve. By Emax is commonly meant the greatest response seen or fitted, relative to the assay's reference. Regarding `Oc1c(C2=NC3(CN2)CN2CCC3CC2)oc2ccccc12` (stereo not given), in experiment [1], the inhibition is 32%. This compound registered an inhibitory constant (Ki) in experiment [2] of 7 nM. In experiment [3], this compound registered an EC50 of 600 nM. In the experiment listed under Rattus norvegicus, the Emax worked out at 53%.
As to `C1=NCC2(CN3CCC2CC3)NC=C1c1ccccc1` (stereo not given), the inhibition in experiment [1] was found to be 6%.
Consider `Nc1c(C2=NC3(CN2)CN2CCC3CC2)oc2ccccc12` (stereo not given), for which, in experiment [1], the inhibition worked out at 9%. In addition, the Ki in experiment [2] is 120 nM.
In turn, `Oc1ccccc1C1=NC2(CN1)CN1CCC2CC1` (stereo not given) came in with an inhibition in experiment [1] of 4%. Further, the Ki in experiment [2] came to 290 nM.
The corresponding values for `O=C1CC(c2cccs2)=NCC2(CN3CCC2CC3)N1` (stereo not given) are 20% and 58 nM.
The corresponding values for `COc1ccc(C2=NCC3(CN4CCC3CC4)NC(=O)C2)cc1` (stereo not given) are 42% and 42 nM.
In experiment [1], `c1ccc2oc(C3=NC4(CN3)CN3CCC4CC3)cc2c1` (stereo not given) gave an inhibition of 4%.
As for `COc1cc(O)ccc1/C=C1\CCCN=C1c1cccnc1`, the inhibition in experiment [1] is 97%; in experiment [4], 75%.
On to `COc1ccc(/C=C2\CCCN=C2c2cccnc2)c(OC)c1` [GTS-21], for which the Ki in experiment [2] was determined as 1300 nM; in experiment [5], 51 nM.
As to `O=C1CC(c2ccc(Br)s2)=NCC2(CN3CCC2CC3)N1` (stereo not given), in experiment [1], the inhibition is 62%. This compound registered a Ki in experiment [2] of 77 nM.
Take `c1ccc(C2=NC3(CN2)CN2CCC3CC2)cc1` (stereo not given): the inhibition in experiment [1] worked out at 11%.
For `COc1cccc(C2=NCC3(CN4CCC3CC4)NC(=O)C2)c1` (stereo not given), the inhibition in experiment [1] came out at 12%. The affinity in experiment [2] corresponds to a Ki of 87 nM.
The corresponding values for `O=C1CC(c2ccco2)=NCC2(CN3CCC2CC3)N1` (stereo not given) are 14% and 150 nM.
The matching figures for `OC1=CC(c2ccccc2)=NCC2(CN3CCC2CC3)N1` (stereo not given): 15% and 140 nM.
`O=C1NCC2(CN3CCC2CC3)NC(=O)C1c1ccccc1` (stereo not given) had an inhibition in experiment [1] of 2%.
